Measurements from different studies.
Lines come from different studies, so protocols differ.
Target: Cyclin-dependent kinase 16 (CDK16, Homo sapiens, UniProt Q00536)

Structure (SMILES)	assay	setting	remaining binding
COc1cc(-c2cn(C3CCc4c(F)cccc4N(CC(F)(F)F)C3=O)nn2)ccc1-n1cnc(C)c1 (stereo not shown)	cell-free assay, competition with immobilised ligand	1 µM	82%
c1cnn2ncc(-c3ccnc(N4CCC45COC5)n3)c2c1	binding	1 µM	97%
O=C(NCCCN1CCOCC1)c1ccc(Nc2nccc(-c3cc4ccccc4s3)n2)cc1	binding, competition with immobilised ligand	1 µM	75%
C=CC(=O)N1CCC(C(=O)NCC(=O)N2CCN(c3nc(-c4cnc(N)nc4C(F)F)nc(N4CCOCC4)n3)CC2)CC1	binding, competition with immobilised ligand	1 µM	100%
O=C(c1ccc(Nc2ncc(Cl)c(-c3ccc(Cl)s3)n2)cc1)N1CCC(N2CCCC2)CC1	binding, competition with immobilised ligand	1 µM	0.2%
CC1CCCN1c1nccc(-c2cnn3ncccc23)n1 (stereo not shown)	binding	1 µM	100%
O=C(c1ccc(Nc2nccc(-c3cc4ccccc4s3)n2)cc1)N1CCC(N2CCCC2)CC1	binding, competition with immobilised ligand	1 µM	58%
CN(CCCC(F)(F)F)c1nccc(-c2cnn3ncccc23)n1	binding	1 µM	100%
O=C(O)[C@@H]1[C@@H](Cn2nnc3ccccc3c2=O)CC[C@H]1C(=O)c1ccc(OCCC2CCOCC2)cc1	cell-free assay, competition with immobilised ligand	1 µM	100%
CN(C)c1nccc(-c2cnc3ncccn23)n1	binding	1 µM	73%
COc1cnc(Nc2cccc(S(N)(=O)=O)c2)nc1N1CCN(c2ccccc2)CC1	binding, competition with immobilised ligand	1 µM	79%
O=C(Nc1c[nH]nc1C(=O)NC1CCNCC1)c1cc(F)cc(F)c1	binding, competition with immobilised ligand	1 µM	12%
O=C(Nc1ccc(Oc2ccc(F)cc2)cc1)N1CCc2ncccc2[C@H]1c1ccc(F)cc1	cell-free assay, competition with immobilised ligand	1 µM	65%
N[C@H]1CCN(c2nccc(-c3cnn4ncccc34)n2)C1	binding	1 µM	100%
CC(C)(C)c1ccc(-c2nc(CBr)nn2-c2cccc(O)c2)cc1	cell-free assay, competition with immobilised ligand	10 µM	69%
c1ccc(N2CCN(Cc3nc4ccccc4[nH]3)CC2)nc1	binding, competition with immobilised ligand	1 µM	100%
CN(c1nccc(-c2cnn3ncccc23)n1)C1CC1	binding	1 µM	100%
Cc1c(NC(=O)c2cc(C(N)=O)nc3cc(F)ccc23)c(C(F)(F)F)nn1Cc1ccc(C(C)(C)C)cc1	cell-free assay, competition with immobilised ligand	1 µM	100%
COc1ncc2cc3ccccc3nc2c1C#N	cell-free assay, competition with immobilised ligand	5 µM	97%
Cc1nc(N2CC[C@@H](O)C2)ncc1-c1cc(C(F)(F)F)cc2[nH]ncc12	binding, competition with immobilised ligand	1 µM	75%
F[C@@H]1CCN(c2nccc(-c3cnn4ncccc34)n2)C1	binding	1 µM	100%
COCCOc1nc(-c2ccc(Cl)nc2)nc2c1CN(C(=O)c1ncn3ccccc13)CC2	cell-free assay, competition with immobilised ligand	0.1 µM	100%
Nc1ncc2c(n1)-c1c([nH]c3ccc(C#CC4CC4)cc13)CCCC2	binding, competition with immobilised ligand	1 µM	100%
CS(=O)(=O)NCC[C@H](NC(=O)c1cncc2c1cnn2-c1ccc(F)cc1)c1ccnc(S(C)(=O)=O)c1	cell-free assay, competition with immobilised ligand	1 µM	100%
C[C@@H]1CN(c2ccc3ncc(-c4ccc5[nH]nc(C6CC6)c5c4)n3n2)C[C@H](C)O1	binding, competition with immobilised ligand	50 nM	98%
